The values that follow come from paper PMC3099401 (Journal of agricultural and food chemistry, 2011).

Where only a bound is given, the exact number is not on record here.

Data set [1] has as its system SK-N-AS neuroblastoma cells. Description: In vivo efficacy, SK-N-AS xenograft mouse model. Details: species or system athymic nu/nu mice.
Data set [2] relates to neuroblastoma cells. Put plainly: Cellular uptake by live-cell multiphoton microscopy. Format: cell-based. As to conditions: 37°C. The method, boiled down: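 Live neuroblastoma cells in HBSS kept at 37°C on a stage incubator. Two-photon imaging used 765 nm Ti:Sapphire excitation, a 20× objective and a GaAsP photon-counting detector, with 1024×1024 images at identical laser power. Imaging ran from 90 s (the earliest possible) and at 5 min after adding 100 μM test compound, then again 5 min after an HBSS wash and after re-addition.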

The test system of data set [3] is SK-N-AS neuroblastoma cells. Put plainly: Calcium imaging with fura-2, SK-N-AS. In kind it is cell-based. As to conditions: 100 μM.
The next data set has as its system NGP neuroblastoma cells. Description: Calcium imaging with fura-2, NGP. Format: cell-based. As to conditions: 100 μM.
The subject of data set [4] is neuroblastoma cells. Put plainly: In vitro cell viability. Format: cell-based. As to conditions: 4 days, normalized to DMSO controls; for effect on viability: 100 and 200 μM.

For `Oc1ccc(/C=C/c2cc(O)cc(O)c2)cc1` [Res, resveratrol], the tumor regression entry in data set [1] (direct injection into the tumor, 250mg/kg, block copolymer formulation) is listed as “regression of the tumor was then observed”. Further, the “tumor inhibition compared to vehicle-treated controls” value in data set [1] (peri-tumor, 5 injections of 200 μL R-P104 (approx. 5.0 mg Res each) over two weeks) was “about 88%”. Besides, the “cellular uptake (cellular fluorescence, excited at 765 nm)” value in the data set on neuroblastoma cells [2] (100 μM, HBSS) is “enters and then permeates throughout the cell”. In addition, the “time after addition until cells become brightly fluorescent” value in the data set with neuroblastoma cells [2] (earliest time point that can be taken) was at most 90 s. In addition, the “change in [Ca^2+]i (fura-2 fluorescence)” value (in data set [3]; in the data set with NGP neuroblastoma cells) was “rise in [Ca^2+]i” throughout. Moreover, in the data set on neuroblastoma cells [4] (100 μM), the “reduction of the number of viable cells” value is given as about 85%.

Take `O=C(O)[C@H]1O[C@@H](Oc2ccc(/C=C/c3cc(O)cc(O)c3)cc2)[C@H](O)[C@@H](O)[C@@H]1O` [4′-Glu-Res, 4′-O-glucuronidated Res]: the effect on viability entry in the data set with neuroblastoma cells [4] is “no effect on viability”.

As for `O=S(=O)(O)Oc1cc(O)cc(/C=C/c2ccc(O)cc2)c1` [monosulf-Res, Res 3-O-sulfate], in the data set with neuroblastoma cells [4], the effect on viability entry is given as “no effect on viability”.

With `O=C(O)[C@H]1O[C@@H](Oc2cc(O)cc(/C=C/c3ccc(O)cc3)c2)[C@H](O)[C@@H](O)[C@@H]1O` [3-Glu-Res, 3-O-glucuronidated Res], the effect on viability result in the data set on neuroblastoma cells [4] is given as “no effect on viability”.
